Assay outcomes deposited in PubChem BioAssay by several laboratories.
RAM inhibit = yeast RAM network inhibition | S. cerevisiae dse1pr::URA3 reporter, 5-FOA growth OD615, 2 d; analog-sensitive cbk1-as2 kinase mutant strain | inhibition, % at 50 µM | hit rate 1.8% among 190,000 | AID 868;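 active = inhibition above a set limit, 3 SD over mean compound inhibition, cut at about 8.4% in these data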;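 note: inhibition rescues growth on 5-FOA so higher OD means more RAM inhibition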
NPY2 pot ag = potentiates or activates human NPY-Y2 receptor; cells expressing NPY-Y2, potentiator/agonist read-out; P49146; activation, % at 3.6 µM; hit rate 0.45% among 220,000; in the data active = activation above about 27%;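 note: cells stimulated with NPY near EC25 plus isoproterenol at EC100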
NPY-Y2 antag = blocks the human neuropeptide Y Y2 receptor; P49146; AID 793; hit rate 0.99% among 140,000; NPY-Y2 expressing cells, antagonist mode; inhibition, % at 2.7 µM; in the data active = inhibition above about 17%
NPY-Y1 PAM-ag = human NPY-Y1 potentiation or agonism, primary screen | P25929 | NPY-Y1 expressing cells, potentiator/agonist activation | activation, % at 3.6 µM | hit rate 0.37% among 220,000; in the data active = activation above about 33%, passing the limit was not always enough;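 note: cells stimulated with NPY at EC10 then isoproterenol at EC100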
Target sequence (P25929 whole entry, looked up): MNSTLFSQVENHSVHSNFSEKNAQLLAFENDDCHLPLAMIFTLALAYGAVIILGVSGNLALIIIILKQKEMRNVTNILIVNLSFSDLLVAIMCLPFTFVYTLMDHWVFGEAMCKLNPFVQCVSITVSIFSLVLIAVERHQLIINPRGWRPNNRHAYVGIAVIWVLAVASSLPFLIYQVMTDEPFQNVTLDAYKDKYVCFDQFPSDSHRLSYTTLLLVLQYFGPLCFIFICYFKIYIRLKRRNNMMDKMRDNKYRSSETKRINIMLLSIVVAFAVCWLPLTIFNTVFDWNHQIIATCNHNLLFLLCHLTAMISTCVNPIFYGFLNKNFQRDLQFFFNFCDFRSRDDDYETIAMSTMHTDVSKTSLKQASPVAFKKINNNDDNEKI
INS promoter inh = TRM-6 insulin promoter activity inhibition; TRM-6 cells, insulin promoter-eGFP reporter, imaging; reporter expression induced with tamoxifen; hit rate 0.9% among 130,000; inhibition, % at 2 µM;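 active = inhibition above the mean plus 3 SD, with well images judged a real hit on visual review, cut at about 60% in these data, passing the limit was not always enough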
NPY Y1 blocker = NPY-Y1 (human) receptor antagonism; HEK293-CNG Y1 cells, membrane potential fluorescence; NPY at EC95, then isoproterenol; P25929; AID 1040; inhibition, % at 3.6 µM; hit rate 1% among 200,000;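 active = inhibition above the campaign mean inhibition of all tested compounds plus 3 SD, cut at about 20% in these data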
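material = HEK293 cells with Y1 receptor plus CNG channel | also added = NPY 25 nM then isoproterenol 1 µM plus Ro 20-1724 25 µM | schedule = dye 3 h, compound 60 min room temperature, stimulation 45 min | measured by = membrane potential fluorescence | benchmarks = high control isoproterenol alone, low control NPY with isoproterenol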
RAM efflux-def = restores 5-FOA growth of efflux-deficient yeast; shares compounds with RAM inhibit; S. cerevisiae efflux-deficient reporter strain, 5-FOA growth OD615, 2 days; max inhibition, %; 1,200 tested, under 10 active; AID 1305; call rule not given here
Large screens that a line does not name were inactive (follow-up assays come after a bar, where shown). Sampled rows, rich in hits. Any-hit rate of the full collection: about 3.8%.

O=C(c1ccccc1)c1cccn1CC(=O)N1CCc2ccccc2C1	none (no result: NPY-Y2 antag, INS promoter inh)
O=C(CCc1nc(-c2cccs2)no1)NCc1ccc(F)cc1Cl	none (no result: INS promoter inh)
CCN(CC)S(=O)(=O)c1ccc(NCC2COc3ccccc3O2)c([N+](=O)[O-])c1 (stereo not given)	RAM inhibit 17 | RAM efflux-def inactive
Cc1ccc(SCCNC(=O)c2ccc(C)c(S(=O)(=O)Nc3ccccc3C)c2)cc1	RAM inhibit 17 (no result: INS promoter inh) | RAM efflux-def inactive
C=CCc1cccc(/C=N/NC(=O)C(C)Nc2ccc(C)cc2)c1O (stereo not given)	RAM inhibit 16 | RAM efflux-def inactive
O=C(CSc1nc2cc(Cl)ccc2s1)N1CCCc2ccccc21	RAM inhibit 11 | RAM efflux-def inactive
Clc1ccc(-c2nnc(CSc3nnc(-c4cccs4)o3)o2)cc1	RAM inhibit 13 | RAM efflux-def inactive
CCOc1ccc2nc3c(cc2c1)CN(CCOC)C(=NCCOC)S3	RAM inhibit 14 | RAM efflux-def inactive
O=C(NCCc1ccccc1)c1oc2ccccc2c1COc1ccccc1	RAM inhibit 19 | RAM efflux-def inactive
COC(=O)Cn1nnc(N2CCOCC2)n1	none (no result: RAM inhibit, NPY-Y2 antag, INS promoter inh, NPY Y1 blocker)
Cc1cccc(NC(=O)CSc2nnc(-c3ccco3)n2CC2CCCO2)n1 (stereo not given)	none (no result: NPY-Y2 antag, INS promoter inh)
Cc1ccccc1C(=O)NC(=S)Nc1ccc(Oc2ccc(Cl)cc2)cc1	RAM inhibit 13 | RAM efflux-def inactive
CCOC(=O)C1=C(N)Oc2cc(O)ccc2C1c1ccc([N+](=O)[O-])cc1 (stereo not given)	none (no result: NPY-Y2 antag)
N#CCn1c(C2CCCCC2)nc2ccccc2c1=O	none (no result: INS promoter inh)
S=C(c1ccc(-c2ccccc2Cl)o1)N1CCOCC1	RAM inhibit 12 | RAM efflux-def inactive
O=C(Cn1nc(-c2ccccc2)ccc1=O)Nc1ccc(-n2cnnn2)cc1	none (no result: RAM inhibit, NPY-Y2 antag, INS promoter inh, NPY Y1 blocker)
CCOC(=O)c1cc(-c2ccccc2)sc1NC(=O)C(C)Sc1nnnn1C (stereo not given)	none
CCCCOc1ccc(OC(=O)Nc2cc(Cl)ccc2OC)cc1	none (no result: RAM inhibit, NPY-Y2 antag, INS promoter inh, NPY Y1 blocker)
COc1cc(/C=N/Nc2ccc(Cl)cc2)ccc1OC(=O)c1cccs1	RAM inhibit 12 | RAM efflux-def inactive
Cc1ccc(-c2csc3ncnc(N4CCc5ccccc5C4)c23)cc1	none (no result: INS promoter inh)
CCOC(=O)c1cnn(-c2nc(-c3ccc(C)cc3)cs2)c1C(F)(F)F	RAM inhibit 12 | RAM efflux-def inactive
C=CCOc1c(Br)cc(CNc2ccc(NC(=O)C(C)C)c(OC)c2)cc1OCC	RAM inhibit 12 | RAM efflux-def inactive
CCn1nc(CC(=O)Nc2nnc(CC(=O)N3CCOCC3)s2)c2ccccc2c1=O	none
Cc1ccc(S(=O)(=O)N2CCC(=O)N(C(COCc3ccc(C(F)(F)F)cc3)C(C)C)CC2)cc1 (stereo not given)	RAM inhibit 12 | RAM efflux-def inactive
COc1cc2c(cc1OC)C(C(=O)NC1CC1)C1c3ccccc3CCN1C2=O (stereo not given)	none (no result: RAM inhibit, INS promoter inh)
COc1cccc(/C=C(/C(=O)OCC(=O)NC2CCCCCCC2)c2ccccc2)c1	RAM inhibit 13 (no result: INS promoter inh) | RAM efflux-def inactive
O=C(CCN1C(=O)c2ccccc2C1=O)C1=NN[C@@H]2C(=O)N(c3ccc4c(c3)OCCO4)C(=O)[C@H]12	none (no result: RAM inhibit, NPY-Y2 antag, INS promoter inh, NPY Y1 blocker)
COc1ccccc1-c1nc(C#N)c(N2CCN(Cc3ccccc3)CC2)o1	none
CC1=CC(C)(C)n2c(O)c(N=NC(N)=S)c3cccc1c32	RAM inhibit 13 (no result: INS promoter inh) | RAM efflux-def inactive
CCC(C)NS(=O)(=O)c1ccc(S(=O)(=O)N(CCc2ccc(OC)c(OC)c2)Cc2cccs2)cc1 (stereo not given)	RAM inhibit 15, NPY-Y2 antag 31, NPY Y1 blocker 35 | RAM efflux-def inactive
O=C(NCc1ccco1)c1ccc2c(c1)N(Cc1ccc(Cl)cc1)CCS2	none (no result: RAM inhibit, NPY-Y2 antag, INS promoter inh, NPY Y1 blocker)
COc1ccc(C(=O)COC(=O)C(CCSC)NS(=O)(=O)c2ccc(Cl)cc2)cc1 (stereo not given)	RAM inhibit 15 | RAM efflux-def inactive
CCOC(=O)C(C)(C)N(Cc1cccc(C)c1)S(=O)(=O)c1cccc([N+](=O)[O-])c1	RAM inhibit 13 (no result: INS promoter inh) | RAM efflux-def inactive
O=C(CCCOc1ccc(Cl)cc1Cl)N/N=C/c1ccccc1	RAM inhibit 12 | RAM efflux-def inactive
O=C(OCc1ccccc1)C1=NNC2C(=O)N(c3ccc(Br)cc3)C(=O)C12 (stereo not given)	none (no result: RAM inhibit, NPY-Y2 antag, INS promoter inh, NPY Y1 blocker)
CCCC(CCC)=NNc1ccc(S(=O)(=O)Nc2ccccc2OC)cc1[N+](=O)[O-]	RAM inhibit 16 | RAM efflux-def inactive
CCCCOc1ccc(S(=O)(=O)Nc2cc(OC)ccc2OC)cc1	RAM inhibit 11 | RAM efflux-def inactive
CC(=O)OCP(C)(=O)COC(C)=O	none (no result: INS promoter inh)
Nc1nc2sc3c(c2c(=O)s1)CCCC3	none
CCOc1ccc(/C(C)=N/N2C(=O)C(CC(=O)Nc3ccc(OC)cc3[N+](=O)[O-])SC2=Nc2cccc(C)c2C)cc1 (stereo not given)	none
CCCCOC(=O)c1ccc(NC(=O)/C=C/c2cccs2)cc1	RAM inhibit 15 (no result: INS promoter inh) | RAM efflux-def inactive
COCCCNC(=S)N1CCCN(c2nc3c(C)c(C)ccc3cc2C#N)CC1	RAM inhibit 16 (no result: NPY-Y2 antag) | RAM efflux-def inactive
COc1ccccc1-c1nc(C#N)c(N2CCC(Cc3ccccc3)CC2)o1	RAM inhibit 13 | RAM efflux-def inactive
Cc1ccc(S(=O)(=O)N2CCC(=O)N(C(COCc3cccc(C)c3)Cc3ccccc3)CC2)cc1 (stereo not given)	RAM inhibit 14 | RAM efflux-def inactive
O=C(O)CC1(CC(=O)Nc2ccc3sccc3c2)CCCCC1	none (no result: RAM inhibit, NPY-Y2 antag, INS promoter inh, NPY Y1 blocker)
COc1cccc(NC(=S)N(Cc2ccc(Cl)cc2)Cc2ccc(C(=O)O)cc2)c1	RAM inhibit 14 (no result: NPY-Y2 antag, INS promoter inh) | RAM efflux-def inactive
Cc1ccccc1NC(=O)c1ccccc1NC(=O)Cc1cccc2ccccc12	none
Cc1cc(C)c2sc(N(CCN(C)C)C(=O)c3c(F)cccc3F)nc2c1	none (no result: NPY-Y2 antag)
CCOC(=O)c1c(NC(=O)c2noc(C)c2[N+](=O)[O-])sc(C(C)=O)c1C	none (no result: NPY-Y2 antag, INS promoter inh)
NS(=O)(=O)c1ccc(CCNC(=O)CSc2nnc3ccccn23)cc1	none (no result: NPY-Y2 antag, INS promoter inh)
CCN(CC)S(=O)(=O)c1ccc(NC(=O)CCC2CCCCC2)cc1	RAM inhibit 12 | RAM efflux-def inactive
C=C1/C(=C\C=C2/CCC[C@]3(C)[C@@H]([C@H](C)CCCC(C)(C)O)CC[C@@H]23)C[C@@H](O)C[C@@H]1O	none (no result: RAM inhibit, NPY-Y2 antag, INS promoter inh)
Cc1cccc(COCC(Cc2ccccc2)N2CCN(C(=O)c3ccc(C(F)(F)F)cc3)CCC2=O)c1 (stereo not given)	RAM inhibit 13 | RAM efflux-def inactive
COc1ccc(Oc2ccc(/C=C/C(=O)c3cccc(OC)c3)cc2[N+](=O)[O-])cc1	RAM inhibit 11 | RAM efflux-def inactive
Cc1ccc(S(=O)(=O)N2CCC(=O)N(C(COCc3ccc(Cl)c(Cl)c3)Cc3ccccc3)CC2)cc1 (stereo not given)	RAM inhibit 12 | RAM efflux-def inactive
